Laboratory results published in ChEMBL document CHEMBL4689842, “EUbOPEN Chemogenomics Library wave 1” (2021).

System: U2OS
Test: Multiplex assay against U2OS
Type: toxicity, cell-based
Conditions: human
In short: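 Values for tubulin, mitochondrial-mass and membrane-permeability phenotypes are per cents of cells with healthy nuclei. These cells were identified by CellPathfinder machine-learning gating of live cells that had been stained at seeding with Hoechst33342, BioTracker Green Microtubule Cytoskeleton Dye, MitoTracker Red and Annexin V Alexa Fluor 680 and imaged on a CQ1 microscope at 37°C and 5% CO2 after compound addition. The gating first set Hoechst high-intensity objects apart from normal cells, then split normal cells into healthy, pyknosed or fragmented nuclei, and pyknosed cells into mitotic or apoptotic.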

[1] = 12 h, 1 µM, compound concentration 1 uM, replicate 1
[2] = 12 h, 1 µM, compound concentration 1 uM, replicate 2
[3] = 12 h, 10 µM, compound concentration 10 uM, replicate 1
[4] = 12 h, 10 µM, compound concentration 10 uM, replicate 2
[5] = 24 h, 1 µM, compound concentration 1 uM, replicate 1
[6] = 24 h, 1 µM, compound concentration 1 uM, replicate 2
[7] = 24 h, 10 µM, compound concentration 10 uM, replicate 1
[8] = 24 h, 10 µM, compound concentration 10 uM, replicate 2
[9] = 48 h, 1 µM, compound concentration 1 uM, replicate 1
[10] = 48 h, 1 µM, compound concentration 1 uM, replicate 2
[11] = 48 h, 10 µM, compound concentration 10 uM, replicate 1
[12] = 48 h, 10 µM, compound concentration 10 uM, replicate 2

**Q.** For `COc1ccc(NS(=O)(=O)c2sc3ccc(Cl)cc3c2C)cc1N1CCNCC1.Cl`, which “Population Apoptotic (%)” value [1] is on record?
**A.** 57%

**Q.** And the “Population Fragmented Nuclei (%)” value [1]?
**A.** 12%

**Q.** What about the “Population Healthy Nuclei (%)” value [1] of the same compound?
**A.** 74%

**Q.** What about the “Population Hoechst High Intensity Objects (%)” value [1] of the same compound?
**A.** 6%

**Q.** And the “Population Membrane Permeable-Phenotype (%)” value [1]?
**A.** 6%

**Q.** And the “Population Mitochondria Different-Phenotype (%)” value [1]?
**A.** 11%

**Q.** And the “Population Mitotic Cells (%)” value [1]?
**A.** 42%

**Q.** What about the “Population Normal (%)” value [1] of the same compound?
**A.** 93%

**Q.** And the “Population Pyknosed Nuclei (%)” value [1]?
**A.** 12%

**Q.** What about the “Population Tubulin-Different-Phenotype (%)” value [1] of the same compound?
**A.** 10%

**Q.** What about the “Total Cell Count” value [1] of the same compound?
**A.** 172

**Q.** What about the “Population Apoptotic (%)” value [2] of the same compound?
**A.** 28%

**Q.** And the “Population Fragmented Nuclei (%)” value [2]?
**A.** 13%

**Q.** And the “Population Healthy Nuclei (%)” value [2]?
**A.** 69%

**Q.** What about the “Population Hoechst High Intensity Objects (%)” value [2] of the same compound?
**A.** 12%

**Q.** And the “Population Membrane Permeable-Phenotype (%)” value [2]?
**A.** 0%

**Q.** And the “Population Mitochondria Different-Phenotype (%)” value [2]?
**A.** 26%

**Q.** What about the “Population Mitotic Cells (%)” value [2] of the same compound?
**A.** 71%

**Q.** What about the “Population Normal (%)” value [2] of the same compound?
**A.** 87%

**Q.** What about the “Population Pyknosed Nuclei (%)” value [2] of the same compound?
**A.** 16%

**Q.** And the “Total Cell Count” value [2]?
**A.** 69

**Q.** What about the “Population Apoptotic (%)” value [3] of the same compound?
**A.** 43%

**Q.** And the “Population Fragmented Nuclei (%)” value [3]?
**A.** 12%

**Q.** What about the “Population Healthy Nuclei (%)” value [3] of the same compound?
**A.** 57%

**Q.** What about the “Population Hoechst High Intensity Objects (%)” value [3] of the same compound?
**A.** 5%

**Q.** What about the “Population Membrane Permeable-Phenotype (%)” value [3] of the same compound?
**A.** 29%

**Q.** And the “Population Mitochondria Different-Phenotype (%)” value [3]?
**A.** 97%

**Q.** And the “Population Mitotic Cells (%)” value [3]?
**A.** 56%

**Q.** What about the “Population Normal (%)” value [3] of the same compound?
**A.** 94%

**Q.** What about the “Population Pyknosed Nuclei (%)” value [3] of the same compound?
**A.** 30%

**Q.** And the “Population Tubulin-Different-Phenotype (%)” value [3]?
**A.** 97%

**Q.** And the “Total Cell Count” value [3]?
**A.** 162

**Q.** What about the “Population Apoptotic (%)” value [4] of the same compound?
**A.** 61%

**Q.** And the “Population Fragmented Nuclei (%)” value [4]?
**A.** 14%

**Q.** And the “Population Healthy Nuclei (%)” value [4]?
**A.** 56%

**Q.** What about the “Population Hoechst High Intensity Objects (%)” value [4] of the same compound?
**A.** 4%

**Q.** What about the “Population Membrane Permeable-Phenotype (%)” value [4] of the same compound?
**A.** 25%

**Q.** And the “Population Mitochondria Different-Phenotype (%)” value [4]?
**A.** 100%

**Q.** And the “Population Mitotic Cells (%)” value [4]?
**A.** 38%

**Q.** What about the “Population Normal (%)” value [4] of the same compound?
**A.** 95%

**Q.** And the “Population Pyknosed Nuclei (%)” value [4]?
**A.** 29%

**Q.** And the “Population Tubulin-Different-Phenotype (%)” value [4]?
**A.** 94%

**Q.** What about the “Total Cell Count” value [4] of the same compound?
**A.** 49

**Q.** What about the “Population Apoptotic (%)” value [5] of the same compound?
**A.** 52%

**Q.** What about the “Population Healthy Nuclei (%)” value [5] of the same compound?
**A.** 76%

**Q.** And the “Population Hoechst High Intensity Objects (%)” value [5]?
**A.** 5%

**Q.** What about the “Population Membrane Permeable-Phenotype (%)” value [5] of the same compound?
**A.** 3%

**Q.** What about the “Population Mitochondria Different-Phenotype (%)” value [5] of the same compound?
**A.** 10%

**Q.** What about the “Population Mitotic Cells (%)” value [5] of the same compound?
**A.** 48%

**Q.** What about the “Population Normal (%)” value [5] of the same compound?
**A.** 95%

**Q.** And the “Population Pyknosed Nuclei (%)” value [5]?
**A.** 13%

**Q.** And the “Population Tubulin-Different-Phenotype (%)” value [5]?
**A.** 6%

**Q.** What about the “Total Cell Count” value [5] of the same compound?
**A.** 174

**Q.** What about the “Population Apoptotic (%)” value [6] of the same compound?
**A.** 33%

**Q.** What about the “Population Fragmented Nuclei (%)” value [6] of the same compound?
**A.** 10%

**Q.** And the “Population Healthy Nuclei (%)” value [6]?
**A.** 77%

**Q.** And the “Population Hoechst High Intensity Objects (%)” value [6]?
**A.** 3%

**Q.** And the “Population Membrane Permeable-Phenotype (%)” value [6]?
**A.** 5%

**Q.** What about the “Population Mitochondria Different-Phenotype (%)” value [6] of the same compound?
**A.** 13%

**Q.** And the “Population Mitotic Cells (%)” value [6]?
**A.** 66%

**Q.** And the “Population Normal (%)” value [6]?
**A.** 96%

**Q.** And the “Population Pyknosed Nuclei (%)” value [6]?
**A.** 12%

**Q.** And the “Population Tubulin-Different-Phenotype (%)” value [6]?
**A.** 5%

**Q.** And the “Total Cell Count” value [6]?
**A.** 67

**Q.** And the “Population Apoptotic (%)” value [7]?
**A.** 61%

**Q.** What about the “Population Fragmented Nuclei (%)” value [7] of the same compound?
**A.** 17%

**Q.** What about the “Population Healthy Nuclei (%)” value [7] of the same compound?
**A.** 51%

**Q.** What about the “Population Hoechst High Intensity Objects (%)” value [7] of the same compound?
**A.** 7%

**Q.** And the “Population Membrane Permeable-Phenotype (%)” value [7]?
**A.** 35%

**Q.** What about the “Population Mitochondria Different-Phenotype (%)” value [7] of the same compound?
**A.** 98%

**Q.** What about the “Population Mitotic Cells (%)” value [7] of the same compound?
**A.** 38%

**Q.** What about the “Population Normal (%)” value [7] of the same compound?
**A.** 92%

**Q.** What about the “Population Pyknosed Nuclei (%)” value [7] of the same compound?
**A.** 31%

**Q.** What about the “Population Tubulin-Different-Phenotype (%)” value [7] of the same compound?
**A.** 95%

**Q.** What about the “Total Cell Count” value [7] of the same compound?
**A.** 200

**Q.** And the “Population Apoptotic (%)” value [8]?
**A.** 68%

**Q.** What about the “Population Fragmented Nuclei (%)” value [8] of the same compound?
**A.** 16%

**Q.** What about the “Population Healthy Nuclei (%)” value [8] of the same compound?
**A.** 47%

**Q.** And the “Population Hoechst High Intensity Objects (%)” value [8]?
**A.** 2%

**Q.** And the “Population Membrane Permeable-Phenotype (%)” value [8]?
**A.** 55%

**Q.** And the “Population Mitochondria Different-Phenotype (%)” value [8]?
**A.** 97%

**Q.** And the “Population Mitotic Cells (%)” value [8]?
**A.** 32%

**Q.** And the “Population Normal (%)” value [8]?
**A.** 97%

**Q.** And the “Population Pyknosed Nuclei (%)” value [8]?
**A.** 35%

**Q.** And the “Population Tubulin-Different-Phenotype (%)” value [8]?
**A.** 91%

**Q.** And the “Total Cell Count” value [8]?
**A.** 51

**Q.** What about the “Population Apoptotic (%)” value [9] of the same compound?
**A.** 36%

**Q.** What about the “Population Fragmented Nuclei (%)” value [9] of the same compound?
**A.** 8%

**Q.** What about the “Population Healthy Nuclei (%)” value [9] of the same compound?
**A.** 82%

**Q.** And the “Population Hoechst High Intensity Objects (%)” value [9]?
**A.** 3%

**Q.** What about the “Population Membrane Permeable-Phenotype (%)” value [9] of the same compound?
**A.** 3%

**Q.** And the “Population Mitochondria Different-Phenotype (%)” value [9]?
**A.** 8%

**Q.** And the “Population Mitotic Cells (%)” value [9]?
**A.** 64%

**Q.** And the “Population Pyknosed Nuclei (%)” value [9]?
**A.** 9%

**Q.** What about the “Population Tubulin-Different-Phenotype (%)” value [9] of the same compound?
**A.** 6%

**Q.** What about the “Total Cell Count” value [9] of the same compound?
**A.** 178

**Q.** What about the “Population Apoptotic (%)” value [10] of the same compound?
**A.** 22%

**Q.** And the “Population Fragmented Nuclei (%)” value [10]?
**A.** 13%

**Q.** What about the “Population Healthy Nuclei (%)” value [10] of the same compound?
**A.** 73%

**Q.** And the “Population Hoechst High Intensity Objects (%)” value [10]?
**A.** 4%

**Q.** And the “Population Membrane Permeable-Phenotype (%)” value [10]?
**A.** 7%

**Q.** What about the “Population Mitochondria Different-Phenotype (%)” value [10] of the same compound?
**A.** 20%

**Q.** And the “Population Mitotic Cells (%)” value [10]?
**A.** 77%

**Q.** What about the “Population Normal (%)” value [10] of the same compound?
**A.** 96%

**Q.** What about the “Population Pyknosed Nuclei (%)” value [10] of the same compound?
**A.** 12%

**Q.** What about the “Population Tubulin-Different-Phenotype (%)” value [10] of the same compound?
**A.** 11%

**Q.** And the “Total Cell Count” value [10]?
**A.** 73

**Q.** And the “Population Apoptotic (%)” value [11]?
**A.** 73%

**Q.** And the “Population Fragmented Nuclei (%)” value [11]?
**A.** 20%

**Q.** And the “Population Healthy Nuclei (%)” value [11]?
**A.** 37%

**Q.** What about the “Population Hoechst High Intensity Objects (%)” value [11] of the same compound?
**A.** 12%

**Q.** And the “Population Membrane Permeable-Phenotype (%)” value [11]?
**A.** 46%

**Q.** And the “Population Mitochondria Different-Phenotype (%)” value [11]?
**A.** 94%

**Q.** What about the “Population Mitotic Cells (%)” value [11] of the same compound?
**A.** 26%

**Q.** And the “Population Normal (%)” value [11]?
**A.** 87%

**Q.** What about the “Population Pyknosed Nuclei (%)” value [11] of the same compound?
**A.** 41%

**Q.** And the “Population Tubulin-Different-Phenotype (%)” value [11]?
**A.** 98%

**Q.** What about the “Total Cell Count” value [11] of the same compound?
**A.** 281

**Q.** What about the “Population Apoptotic (%)” value [12] of the same compound?
**A.** 68%

**Q.** And the “Population Fragmented Nuclei (%)” value [12]?
**A.** 17%

**Q.** And the “Population Healthy Nuclei (%)” value [12]?
**A.** 56%

**Q.** And the “Population Hoechst High Intensity Objects (%)” value [12]?
**A.** 6%

**Q.** And the “Population Membrane Permeable-Phenotype (%)” value [12]?
**A.** 56%

**Q.** And the “Population Mitochondria Different-Phenotype (%)” value [12]?
**A.** 93%

**Q.** And the “Population Mitotic Cells (%)” value [12]?
**A.** 31%

**Q.** And the “Population Normal (%)” value [12]?
**A.** 93%

**Q.** What about the “Population Pyknosed Nuclei (%)” value [12] of the same compound?
**A.** 26%

**Q.** What about the “Population Tubulin-Different-Phenotype (%)” value [12] of the same compound?
**A.** 82%

**Q.** What about the “Total Cell Count” value [12] of the same compound?
**A.** 75
